AHR act: activates the human aryl hydrocarbon receptor | AHR-responsive luciferase reporter cells, luminescence | 320,000 compounds, 2.5% hits | P35869 | activation, % at 5 µM; in the data active = activation above about 47%;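 note: 0% = vehicle wells and 100% = reference agonist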
HIF activator: HIF pathway transcriptional activation. U2OS HRE-luciferase reporter, luminescence; normalized: DMSO 0%, desferrioxamine 100%. activation, % at 7.5 µM (by protocol). 300,000 compounds, 0.32% hits. AID 1910;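 active = mean activation of at least 10% of the iron chelator positive control signal, with at least half of replicates also reaching 10%; inconclusive = mean and replicate majority disagree about reaching 10%; inactive = mean and most replicates under 10%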
ABCB6 inh MLPCN: human ABCB6 transporter inhibition | K562-ABCB6 porphyrin accumulation, flow cytometry, 1 h; stronger effect = lower value | Q9NP58 | 360,000 compounds, 0.19% hits | AID 602162 | fluorescence ratio to DMSO, % at 10 µM;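 active = fluorescence ratio to DMSO below 75%, the collection mean minus 3 SD; inconclusive = too few cells collected in the well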;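 note: signal is porphyrin accumulated inside mitochondria; 100% equals median channel fluorescence of DMSO control wells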
SR-BI HDL uptake: blocks mouse SR-BI lipid uptake from DiI-HDL; ldlA[mSR-BI] CHO cells, DiI-HDL uptake fluorescence, 3 h; inhibition, % at 12.5 µM; 320,000 compounds, 0.96% hits;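 active = mean replicate inhibition of at least 70% and a set share of replicates each scoring 70 or more; inconclusive = meets just one of the two criteria; inactive = fails both criteria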;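 note: 0% = median of neutral control wells and 100% = median of positive control wells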
Target sequence (Q61009 whole entry, looked up): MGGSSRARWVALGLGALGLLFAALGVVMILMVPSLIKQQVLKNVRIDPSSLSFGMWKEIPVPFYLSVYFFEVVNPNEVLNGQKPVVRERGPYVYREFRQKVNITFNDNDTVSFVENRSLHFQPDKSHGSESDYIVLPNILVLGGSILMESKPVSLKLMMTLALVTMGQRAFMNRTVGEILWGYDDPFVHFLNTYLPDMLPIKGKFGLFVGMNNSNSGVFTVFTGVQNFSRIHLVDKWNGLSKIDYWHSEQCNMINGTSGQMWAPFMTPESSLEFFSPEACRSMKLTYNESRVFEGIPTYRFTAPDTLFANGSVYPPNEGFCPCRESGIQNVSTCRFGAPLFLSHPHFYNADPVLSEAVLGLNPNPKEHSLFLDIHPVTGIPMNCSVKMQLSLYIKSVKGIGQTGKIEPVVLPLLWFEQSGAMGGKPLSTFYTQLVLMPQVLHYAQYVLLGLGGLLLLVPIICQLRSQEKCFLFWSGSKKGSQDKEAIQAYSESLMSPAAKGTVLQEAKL
SR-BI DiI-HDL act: activators of SR-BI mediated HDL lipid uptake; activation, % at 12.5 µM; 320,000 compounds, 0.096% hits; AID 504775; CHO ldlA[mSR-BI] cells, DiI-HDL uptake fluorescence, 3 h; 100 = double the neutral-control signal;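 active = mean replicate activation of at least 60% and every replicate at or above 60%; inconclusive = mean or all-replicate condition met, but not both; inactive = mean below 60% and not all replicates reaching 60%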;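 note: 0% = median plate neutral-control signal and 100% = twice that signal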
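Material: SR-BI-overexpressing, LDLR-lacking CHO cells | Dosing: Single compound concentration, delivered by pin transfer | Probe or stimulus: Labelled HDL, 10 µg/mL | Signal: Bottom-read cell fluorescence after medium removal, ex 550/em 595 nm | Schedule: 3 h, 37 °C | Evaluation: HDL uptake via cellular fluorescence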
GAA850 FXN act: activators of GAA850 frataxin (FXN) promoter. HEK293 lucGAA850 FXN promoter luciferase reporter, 24 h; percent of 10 µM SAHA response. activation, % at 6 µM. 360,000 compounds, 0.56% hits. AID 540364;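 active = activation above the average of all compounds screened plus 3 SD, cutoff fixed separately per campaign, cut at about 7.5% in these data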;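 note: 0% = DMSO wells and 100% = 10 µM SAHA wells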
AHR act confirm: confirmation of human aryl hydrocarbon receptor activators. shares compounds with AHR act. activation, % at 9 µM. human cells, AHR-responsive luciferase reporter, luminescence. AID 2845. 2,300 compounds, 87% hits; in the data active = activation above about 49%;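 note: HepG2 hepatoma cells carrying a DRE-driven firefly luciferase reporter; 0% = vehicle wells and 100% = reference agonist wells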
PXR act counter: counter-screen for AHR activators: human PXR activators; cell-based PXR reporter, luciferase luminescence; AID 434939; 2,300 compounds, 88% hits; activation, % at 11.6 µM; shares compounds with AHR act; in the data active = activation above about 11%;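 note: human hepatoma DPX-2 cells expressing full-length human PXR; 0% = DMSO and 100% = reference agonist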
* marks the source's active call; other numbers are inactive results; ? = inconclusive; nt = no result given. Only some compounds are listed: those with a hit (about 3.9% of all), similar ones and a draw of the others.

SMILES | AHR act | HIF activator | ABCB6 inh MLPCN | SR-BI HDL uptake | SR-BI DiI-HDL act | GAA850 FXN act | AHR act confirm | PXR act counter
COc1ccccc1CNC(=O)COC(=O)c1c[nH]c2ccccc12 | nt | nt | 102.0 | -13.4 | 13.4 | -1.4 | nt | nt
NC(=O)c1c(NC(=O)c2cc3ccccc3o2)sc2c1CCC2 | 85.5* | -0.6 | 107.0 | 23.8 | -23.8 | 1.2 | 48.3* | 6.8
O=C(CCCn1cc([N+](=O)[O-])cn1)NCc1ccccc1 | -1.6 | -0.2 | 94.0 | -2.0 | 2.0 | -0.8 | nt | nt
CCOC(=O)CSc1n[nH]c(NC(=O)c2ccccc2)n1 | -0.9 | -0.5 | 96.0 | 2.8 | -2.8 | -1.3 | nt | nt
Cc1ccc2ncccc2c1NC(=S)NC(=O)c1ccccc1 | 86.1* | -1.4 | 97.0 | 9.9 | -9.9 | -1.7 | 125.5* | 37.0*
COc1ccc(C#Cc2ccc3c(c2)c(=O)c2ccccc2n3C)cc1 | 91.2* | -2.7 | 98.0 | -3.3 | 3.3 | 2.3 | 102.6* | 14.1*
Cn1nc(NC(=O)C(F)(F)F)c2ncc(-c3ccc(Cl)cc3)nc21 | 133.6* | 1.9 | 99.0 | 17.6 | -17.6 | 6.8 | 130.7* | 37.1*
CCN(CC)C(=O)c1sc2nc(-c3ccccn3)[nH]c(=O)c2c1C | 83.2* | 0.0 | 99.0 | nt | nt | 3.2 | 40.8 | 52.0*
CCc1noc(C)c1C(=O)Oc1ccc(N(C)S(=O)(=O)c2ccccc2)cc1 | 1.7 | -0.4 | 96.0 | 48.9 | -48.9 | -0.9 | nt | nt
O=C1C(Cl)=C(NCC2CCCO2)C(=O)N1CCc1ccccc1 (centres undefined) | 92.4* | 2.8 | 108.0 | -36.6 | 36.6 | 5.6 | 90.8* | 65.3*
CCOc1cc(C2NN=C(c3ccccc3)S2)ccc1OCc1ccccc1Cl (centres undefined) | 23.0 | 4.3 | 89.0 | 57.0 | -57.0 | 4.7 | nt | nt
O=C(N/N=C\c1ccccc1)c1ccccc1-n1cccc1 | 92.3* | -0.2 | 95.0 | -21.2 | 21.2 | 2.7 | 110.6* | 37.8*
CC(=O)OCC1=C(C(=O)OC(C)(C)C)N2C(=O)[C@@H](NC(=O)Cc3ccccc3)[C@H]2SC1 | nt | nt | 93.0 | 30.4 | -30.4 | 1.7 | nt | nt
Nc1ccc(C(=O)OCC(=O)N2CCc3ccccc3C2)cc1[N+](=O)[O-] | 11.7 | 0.7 | 104.0 | 10.2 | -10.2 | 3.6 | nt | nt
CN(C(=O)/C=C/c1ccc2c(c1)OCO2)c1ccccc1 | 96.7* | 2.0 | 94.0 | -5.6 | 5.6 | 4.5 | 79.4* | 113.5*
CCOC(=O)c1c(C)nc2c(c1C)/C(=N/O)CC(C)(C)C2 | 7.7 | 0.2 | 99.0 | 3.2 | -3.2 | -0.9 | nt | nt
Fc1ccc(NC(=S)Nc2ccccc2OC(F)F)cc1Cl | 1.4 | 0.2 | 78.0 | -19.2 | 19.2 | 0.7 | nt | nt
COC(=O)Cc1cc(=O)[nH]c(Nc2nc3ccccc3o2)n1 | 38.0 | 0.3 | 89.0 | 8.6 | -8.6 | -0.1 | nt | nt
CON/C=C(\C=Nc1ccc(F)cc1)c1ncc(C(F)(F)F)cc1Cl | 89.2* | -0.2 | 100.0 | 41.7 | -41.7 | 1.8 | 94.1* | 22.9*
Cc1ccc(-c2csc3ncnc(Oc4cccc5ccc(C)nc45)c23)cc1 | -0.3 | -0.3 | 109.0 | 20.8 | -20.8 | 0.9 | nt | nt
CC(C)CSC1=NSC2=NC(=O)/C(=C\c3coc4ccccc4c3=O)C(=N)N12 | 80.9* | 0.3 | 597.0 | 32.2 | -32.2 | 5.1 | 17.3 | 18.1*
COc1cccc(OC)c1C(=O)Nc1sc2c(c1C(N)=O)CCN(Cc1ccccc1)C2 | 128.7* | 0.0 | 92.0 | 47.8 | -47.8 | -5.6 | 85.3* | 58.6*
O=C1N(c2ccccc2C(F)(F)F)O[C@@]1(c1ccccc1)C1CCCC1 | -3.3 | nt | 95.0 | 7.6 | -7.6 | -1.2 | nt | nt
N=c1n(CC(=O)c2ccc(Br)cc2)c2ccccc2n1Cc1ccccc1 | 124.2* | nt | 100.0 | 6.3 | -6.3 | -3.1 | 81.3* | 46.4*
COc1cc(C(=O)N(C)c2nnc(-c3cccnc3)s2)cc(OC)c1OC | nt | -1.3 | nt | nt | nt | nt | nt | nt
SMILES | AHR act | HIF activator | ABCB6 inh MLPCN | SR-BI HDL uptake | SR-BI DiI-HDL act | GAA850 FXN act | AHR act confirm | PXR act counter
CC(=O)c1c(C)nc(-c2ccc(Cl)cc2)nc1NC(=O)C(C)C | 115.7* | 1.2 | 99.0 | 33.1 | -33.1 | 0.1 | 136.9* | 45.5*
Cn1c(-c2ccc(Cl)cc2)ccc(C#N)c1=O | 99.7* | -0.1 | 91.0 | 11.1 | -11.1 | -1.6 | 103.7* | 13.7*
CCc1nc(NCCCn2ccnc2)c2oc3ccccc3c2n1 | 109.3* | 0.0 | 94.0 | 13.1 | -13.1 | 0.8 | 114.3* | 41.1*
COc1ccc(C(=O)Nc2cc(OC)c(NC(=O)c3ccco3)cc2OC)cc1 | 82.3* | 0.4 | 96.0 | 68.5 | -68.5 | 1.4 | 110.0* | nt
COc1ccc(C2Nc3ccccc3NC3=C2C(=O)CC(C)(C)C3)cc1OC (centres undefined) | 1.4 | 1.1 | 99.0 | 4.1 | -4.1 | 1.4 | nt | nt
CCC(=O)Nc1nn(C)c2nc3c(C)cccc3cc12 | 1.0 | -0.1 | 104.0 | 7.5 | -7.5 | 2.2 | nt | nt
CCOC(=O)C1(Cc2ccc(OC)cc2)CCN(C(=O)c2cc3ccccc3[nH]2)CC1 | 104.7* | 0.5 | 88.0 | 2.9 | -2.9 | 5.4 | 89.4* | 40.3*
Cc1ccc(C2Nc3ccccc3-c3nc4ccccc4n32)o1 (centres undefined) | 116.1* | 1.5 | 100.0 | 51.0 | -51.0 | 2.9 | 73.7* | 53.3*
Cc1cc(S(=O)(=O)N2CCOCC2)ccc1OCC(=O)N1CCCCC1 | 0.0 | 1.5 | 94.0 | nt | nt | -1.1 | nt | nt
COCCNC(=O)COC(=O)c1[nH]c(C)c(C(C)=O)c1C | 6.6 | -0.4 | 104.0 | -17.5 | 17.5 | -0.6 | nt | nt
COc1ccc(CCNC(=O)CSc2nn(-c3ccccc3)c(=S)s2)cc1 | 0.5 | -0.7 | 93.0 | -33.7 | 33.7 | 0.4 | nt | nt
CCn1c(CNc2ccc(Cl)cc2)nnc1SCC#N | 120.3* | -0.4 | 96.0 | 2.2 | -2.2 | 2.8 | 99.8* | 47.5*
CCN(C(=O)CN1CCN(c2cccc(Cl)c2)CC1)c1c(N)n(Cc2ccccc2)c(=O)[nH]c1=O | 0.8 | 0.1 | 91.0 | 33.1 | -33.1 | 0.0 | nt | nt
Cc1cc(C)nc(N/N=C/C2=C(N3CCOCC3)C(=C\c3ccc(Cl)cc3)/CC2)n1 | 90.1* | 0.0 | 99.0 | 73.8* | -73.8 | 2.9 | 125.6* | 12.4*
O=C1N/C(=N\c2ccccn2)SC1Cc1ccccc1Cl (centres undefined) | 79.6* | 0.4 | 98.0 | 1.3 | -1.3 | -1.0 | 89.1* | 33.9*
O=C(c1ccc(-c2nc3ccccc3s2)o1)N1CCN(c2ccccc2O)CC1 | 89.2* | 1.1 | 101.0 | 13.5 | -13.5 | 1.2 | 85.3* | 37.4*
Clc1cccc(/C(Cc2nc3ccccc3[nH]2)=N\Nc2ccccc2)c1 | 102.1* | 0.3 | 95.0 | 29.3 | -29.3 | 6.3 | 95.7* | 42.5*

From PubChem BioAssay
